From ChEMBL document CHEMBL1145810, “Synthesis and complement inhibitory activity of B/C/D-ring analogues of the fungal metabolite 6,7-diformyl-3',4',4a',5',6',7',8',8a'-octahydro-4,6',7'-trihydroxy- 2',5',5',8a'-tetramethylspiro[1'(2'H)-naphthalene-2(3H)-benzofuran]” (J Med Chem, 2003)

Assays:
[1] = species on record: Homo sapiens; assay: Ability to inhibit complement-mediated erythrocyte lysis (hemolysis) in human serum; assay type: functional, organism-based
Outline: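 Antibody-sensitized sheep erythrocytes incubated with compound and diluted human serum, 60 min at 37 °C. Cells pelleted by centrifugation; released hemoglobin read at 410 nm in supernatant. Each sample paired with a serum-free control for complement-independent lysis, which was subtracted. Fractional inhibition taken relative to the no-compound sample.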

[2] = species on record: Oryctolagus cuniculus; assay: Ability to inhibit lysis of rabbit erythrocytes by the alternative complement pathway was determined; assay type: functional, organism-based
Outline: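 Alternative-pathway hemolysis of rabbit erythrocytes. Cells incubated with compound and human serum for 60 min at 37 °C. Supernatant hemoglobin read at 410 nm after centrifugation. Serum-free background was subtracted and inhibition taken relative to the no-compound sample.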

[3] = Inhibitory activity against proteolytic release of C5a in activated human serum was determined; assay type: functional
Outline: (§1)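 Human serum (73% of final volume) equilibrated with a range of compound concentrations dissolved in 0.10 M HEPES, 0.15 M NaCl, pH 7.4. Serum then activated with heat-aggregated IgG, and C5a[desArg] and C3a[desArg] quantified. Fractional inhibition taken relative to the no-compound sample and to the background level without aggregated IgG. n = 3 (one compound n = 2).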

[4] = Inhibitory activity against proteolytic release of C3a in activated human serum was determined; assay type: functional; outline: as §1

Row | IC50 [2] | IC50 [3] | IC50 [4] | Compound | IC50 [1]
1 | 1200 µM | – | – | COc1cc(C(=O)O)c(C(=O)O)c2c1CC1(CCCCC1)O2 | 800 µM
2 | 730 µM | 500 µM | – | COc1cc(C(=O)O)c(C=O)c2c1CC1(CCCCC1)O2 | 160 µM
3 | 2200 µM | – | – | COc1cc(C(=O)O)cc2c1CC1(CCCCC1)O2 | 530 µM
4 | – | 1300 µM | 700 µM | COc1cc2c(c3c1CC1(CCCCC1)O3)C(=O)OC2 | –
5 | 2200 µM | 5000 µM | 22000 µM | COc1ccc(C(=O)O)c2c1CC1(CCCCC1)O2 | 1300 µM
6 | – | 22000 µM | – | O=C(O)c1ccc(O)cc1O [2,4-DIHYDROXYBENZOIC ACID] | –

Further lines, the compound ahead of its results:

Row | Compound | IC50 [2] | IC50 [3] | IC50 [4] | IC50 [1]
7 | COc1cc(C=O)c(C(=O)O)c2c1CC1(CCCCC1)O2 | 1900 µM | – | – | 1700 µM
8 | O=C(O)c1ccc(O)c2c1OC1(CCCCC1)C2 | – | – | – | 3000 µM
9 | COc1ccc(C=O)c2c1CC1(CCCCC1)O2 | – | 8000 µM | 13000 µM | –
10 | COc1cc(C(=O)O)cc(O)c1CC1=CCCCC1 | 3500 µM | – | – | 820 µM
11 | COc1ccc(C(=O)O)c(O)c1CC1=CCCCC1 | – | – | – | 2100 µM
12 | O=C(O)c1cc(O)c2c(c1)OC1(CCCCC1)C2 | 3800 µM | – | – | 1500 µM
13 | C[C@@H]1CCC2C(C)(C)[C@H](O)[C@H](O)C[C@]2(C)C12Cc1c(O)cc(C(=O)O)c(C=O)c1O2 (stereo partly drawn) | 330 µM | 3000 µM | – | 570 µM
14 | O=C(O)c1ccccc1O [SALICYLIC ACID] | – | 21000 µM | – | –
